Laboratory results from ChEMBL document CHEMBL5653631, “A Potent and Selective ULK1 Inhibitor Suppresses Autophagy and Sensitizes Cancer Cells to Nutrient Stress” (iScience, 2018).
Values belong to the molecule of their own block, whether it stands above or below them.

Tests used:
[1] = target: Cyclin-dependent kinase 12 (Homo sapiens) (UniProt Q9NYV4); test: Inhibition of human recombinant CRK7 at 500 nM in presence of ATP by radiometric assay relative to control
[2] = target: Tyrosine-protein kinase SYK (Homo sapiens) (UniProt P43405); test: Inhibition of human recombinant SYK at 500 nM related to control ULK1
[3] = target: Death-associated protein kinase 3 (Homo sapiens) (UniProt O43293); test: Inhibition of human recombinant DAPK3 at 40 nM related to control ULK1
Sequence of Death-associated protein kinase 3 (Homo sapiens) (O43293 whole entry, looked up): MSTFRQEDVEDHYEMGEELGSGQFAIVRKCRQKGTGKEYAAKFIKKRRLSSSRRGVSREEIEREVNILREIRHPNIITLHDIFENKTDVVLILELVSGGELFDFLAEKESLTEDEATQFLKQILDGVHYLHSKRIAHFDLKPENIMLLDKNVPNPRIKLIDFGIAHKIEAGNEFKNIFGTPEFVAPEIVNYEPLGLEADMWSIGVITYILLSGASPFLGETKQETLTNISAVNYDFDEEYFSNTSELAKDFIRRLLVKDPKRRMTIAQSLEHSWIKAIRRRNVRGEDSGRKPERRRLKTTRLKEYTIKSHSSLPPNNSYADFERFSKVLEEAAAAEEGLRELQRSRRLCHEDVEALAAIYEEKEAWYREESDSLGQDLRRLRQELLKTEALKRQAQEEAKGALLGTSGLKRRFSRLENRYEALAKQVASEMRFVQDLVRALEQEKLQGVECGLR

[4] = target: T1, Ephrin type-B receptor 4 (Homo sapiens) (UniProt P54760); test: Inhibition of human recombinant EphB4 at 40 nM related to control ULK1
T1 sequence (whole entry): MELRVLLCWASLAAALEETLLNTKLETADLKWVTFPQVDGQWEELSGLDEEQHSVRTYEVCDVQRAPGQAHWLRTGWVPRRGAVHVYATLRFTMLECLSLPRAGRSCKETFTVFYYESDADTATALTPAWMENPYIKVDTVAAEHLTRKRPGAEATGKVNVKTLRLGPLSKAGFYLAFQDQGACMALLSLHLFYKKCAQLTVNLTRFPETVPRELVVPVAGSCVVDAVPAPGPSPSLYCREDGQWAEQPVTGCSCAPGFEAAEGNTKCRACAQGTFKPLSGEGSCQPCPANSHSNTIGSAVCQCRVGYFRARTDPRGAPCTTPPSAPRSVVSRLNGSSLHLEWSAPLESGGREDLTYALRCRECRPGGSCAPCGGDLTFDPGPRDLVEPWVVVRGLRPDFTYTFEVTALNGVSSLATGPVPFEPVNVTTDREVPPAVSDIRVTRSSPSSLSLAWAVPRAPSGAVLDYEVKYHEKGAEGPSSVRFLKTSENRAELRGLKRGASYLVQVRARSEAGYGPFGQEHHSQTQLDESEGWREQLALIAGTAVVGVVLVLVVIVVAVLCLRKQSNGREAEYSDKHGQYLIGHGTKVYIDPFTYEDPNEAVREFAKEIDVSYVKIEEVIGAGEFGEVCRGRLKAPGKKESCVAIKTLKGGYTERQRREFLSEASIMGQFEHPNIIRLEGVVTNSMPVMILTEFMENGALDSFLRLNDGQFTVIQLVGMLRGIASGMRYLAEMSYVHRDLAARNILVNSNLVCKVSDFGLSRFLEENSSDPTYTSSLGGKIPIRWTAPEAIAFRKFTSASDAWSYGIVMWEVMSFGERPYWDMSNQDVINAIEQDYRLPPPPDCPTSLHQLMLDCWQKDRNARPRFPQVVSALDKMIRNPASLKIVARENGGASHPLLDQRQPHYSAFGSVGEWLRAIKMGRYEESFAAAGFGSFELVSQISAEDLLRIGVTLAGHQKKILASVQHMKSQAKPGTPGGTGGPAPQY

[5] = target: T2, Bone morphogenetic protein receptor type-2 (Homo sapiens) (UniProt Q13873); test: Inhibition of human recombinant BMPR2 at 15 nM in presence of ATP by radiometric assay relative to control
T2 sequence (whole entry): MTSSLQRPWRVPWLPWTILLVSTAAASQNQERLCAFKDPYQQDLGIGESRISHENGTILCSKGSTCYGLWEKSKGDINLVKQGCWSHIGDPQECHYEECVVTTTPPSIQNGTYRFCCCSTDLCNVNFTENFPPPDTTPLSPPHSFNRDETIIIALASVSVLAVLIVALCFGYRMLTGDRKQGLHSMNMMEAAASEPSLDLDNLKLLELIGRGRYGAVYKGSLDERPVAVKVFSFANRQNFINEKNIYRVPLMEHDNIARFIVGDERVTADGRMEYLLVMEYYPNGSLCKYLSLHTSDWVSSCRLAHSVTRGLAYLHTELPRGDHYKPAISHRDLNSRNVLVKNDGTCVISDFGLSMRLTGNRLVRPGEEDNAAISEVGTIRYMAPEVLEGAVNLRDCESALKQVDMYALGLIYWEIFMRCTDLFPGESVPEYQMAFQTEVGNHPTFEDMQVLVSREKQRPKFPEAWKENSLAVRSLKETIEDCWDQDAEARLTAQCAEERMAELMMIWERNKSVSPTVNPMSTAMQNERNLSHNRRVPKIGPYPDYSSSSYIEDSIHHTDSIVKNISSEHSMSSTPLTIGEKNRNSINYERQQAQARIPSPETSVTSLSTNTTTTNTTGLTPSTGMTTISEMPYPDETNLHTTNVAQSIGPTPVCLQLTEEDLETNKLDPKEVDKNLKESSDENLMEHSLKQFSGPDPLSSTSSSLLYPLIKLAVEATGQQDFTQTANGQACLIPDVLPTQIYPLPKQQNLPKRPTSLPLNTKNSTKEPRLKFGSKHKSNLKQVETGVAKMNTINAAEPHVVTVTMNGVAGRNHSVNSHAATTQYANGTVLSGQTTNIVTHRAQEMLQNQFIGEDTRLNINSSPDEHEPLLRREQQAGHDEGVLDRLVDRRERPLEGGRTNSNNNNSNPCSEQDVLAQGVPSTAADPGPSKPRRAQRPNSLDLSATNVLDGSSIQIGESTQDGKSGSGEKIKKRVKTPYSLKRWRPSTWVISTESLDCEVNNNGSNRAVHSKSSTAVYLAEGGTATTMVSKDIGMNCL
Outline: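 Part of a radiometric in vitro activity panel of 327 recombinant human kinases. Each kinase was tested in duplicate at one inhibitor concentration. Activity remaining was expressed as a percentage of the vehicle control, and percent inhibition was taken as 100 minus that value.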

[6] = target: Dual specificity protein kinase CLK4 (Homo sapiens) (UniProt Q9HAZ1); test: Inhibition of human recombinant CLK4 at 15 nM in presence of ATP by radiometric assay relative to control
Sequence of Dual specificity protein kinase CLK4 (Homo sapiens) (Q9HAZ1 whole entry, looked up): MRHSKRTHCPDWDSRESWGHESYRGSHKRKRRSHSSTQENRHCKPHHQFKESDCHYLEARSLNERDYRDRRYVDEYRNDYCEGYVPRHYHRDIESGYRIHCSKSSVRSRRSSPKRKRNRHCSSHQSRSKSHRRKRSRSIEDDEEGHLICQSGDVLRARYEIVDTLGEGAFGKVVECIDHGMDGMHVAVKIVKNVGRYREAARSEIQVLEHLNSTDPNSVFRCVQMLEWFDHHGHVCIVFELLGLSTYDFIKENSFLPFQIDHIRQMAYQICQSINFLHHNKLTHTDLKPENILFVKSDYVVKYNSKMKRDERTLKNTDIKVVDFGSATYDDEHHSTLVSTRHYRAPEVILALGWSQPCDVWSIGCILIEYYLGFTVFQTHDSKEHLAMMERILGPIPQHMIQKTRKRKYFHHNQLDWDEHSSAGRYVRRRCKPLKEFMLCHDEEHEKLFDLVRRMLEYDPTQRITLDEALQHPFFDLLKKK

[7] = target: Cyclin-dependent kinase 12 (Homo sapiens) (UniProt Q9NYV4); test: Inhibition of human recombinant CRK7 at 15 nM in presence of ATP by radiometric assay relative to control
[8] = target: T3, Serine/threonine-protein kinase Sgk3 (Homo sapiens) (UniProt Q96BR1); test: Inhibition of human recombinant SGK3 at 15 nM in presence of ATP by radiometric assay relative to control
T3 sequence (whole entry): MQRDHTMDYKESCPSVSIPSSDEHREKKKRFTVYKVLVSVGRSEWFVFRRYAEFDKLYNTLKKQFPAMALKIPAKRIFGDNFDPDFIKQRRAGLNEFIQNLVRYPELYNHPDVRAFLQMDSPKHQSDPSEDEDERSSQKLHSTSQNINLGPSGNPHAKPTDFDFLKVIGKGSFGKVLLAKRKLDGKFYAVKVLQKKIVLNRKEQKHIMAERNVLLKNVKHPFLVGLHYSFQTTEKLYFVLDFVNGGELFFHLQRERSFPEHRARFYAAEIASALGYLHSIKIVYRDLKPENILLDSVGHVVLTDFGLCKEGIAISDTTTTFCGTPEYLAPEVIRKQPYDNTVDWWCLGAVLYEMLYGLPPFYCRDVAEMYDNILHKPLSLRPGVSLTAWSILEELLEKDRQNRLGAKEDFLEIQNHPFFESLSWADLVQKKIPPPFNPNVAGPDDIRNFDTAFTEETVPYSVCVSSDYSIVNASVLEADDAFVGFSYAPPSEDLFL

Sequence of Cyclin-dependent kinase 12 (Homo sapiens) (Q9NYV4 whole entry, looked up): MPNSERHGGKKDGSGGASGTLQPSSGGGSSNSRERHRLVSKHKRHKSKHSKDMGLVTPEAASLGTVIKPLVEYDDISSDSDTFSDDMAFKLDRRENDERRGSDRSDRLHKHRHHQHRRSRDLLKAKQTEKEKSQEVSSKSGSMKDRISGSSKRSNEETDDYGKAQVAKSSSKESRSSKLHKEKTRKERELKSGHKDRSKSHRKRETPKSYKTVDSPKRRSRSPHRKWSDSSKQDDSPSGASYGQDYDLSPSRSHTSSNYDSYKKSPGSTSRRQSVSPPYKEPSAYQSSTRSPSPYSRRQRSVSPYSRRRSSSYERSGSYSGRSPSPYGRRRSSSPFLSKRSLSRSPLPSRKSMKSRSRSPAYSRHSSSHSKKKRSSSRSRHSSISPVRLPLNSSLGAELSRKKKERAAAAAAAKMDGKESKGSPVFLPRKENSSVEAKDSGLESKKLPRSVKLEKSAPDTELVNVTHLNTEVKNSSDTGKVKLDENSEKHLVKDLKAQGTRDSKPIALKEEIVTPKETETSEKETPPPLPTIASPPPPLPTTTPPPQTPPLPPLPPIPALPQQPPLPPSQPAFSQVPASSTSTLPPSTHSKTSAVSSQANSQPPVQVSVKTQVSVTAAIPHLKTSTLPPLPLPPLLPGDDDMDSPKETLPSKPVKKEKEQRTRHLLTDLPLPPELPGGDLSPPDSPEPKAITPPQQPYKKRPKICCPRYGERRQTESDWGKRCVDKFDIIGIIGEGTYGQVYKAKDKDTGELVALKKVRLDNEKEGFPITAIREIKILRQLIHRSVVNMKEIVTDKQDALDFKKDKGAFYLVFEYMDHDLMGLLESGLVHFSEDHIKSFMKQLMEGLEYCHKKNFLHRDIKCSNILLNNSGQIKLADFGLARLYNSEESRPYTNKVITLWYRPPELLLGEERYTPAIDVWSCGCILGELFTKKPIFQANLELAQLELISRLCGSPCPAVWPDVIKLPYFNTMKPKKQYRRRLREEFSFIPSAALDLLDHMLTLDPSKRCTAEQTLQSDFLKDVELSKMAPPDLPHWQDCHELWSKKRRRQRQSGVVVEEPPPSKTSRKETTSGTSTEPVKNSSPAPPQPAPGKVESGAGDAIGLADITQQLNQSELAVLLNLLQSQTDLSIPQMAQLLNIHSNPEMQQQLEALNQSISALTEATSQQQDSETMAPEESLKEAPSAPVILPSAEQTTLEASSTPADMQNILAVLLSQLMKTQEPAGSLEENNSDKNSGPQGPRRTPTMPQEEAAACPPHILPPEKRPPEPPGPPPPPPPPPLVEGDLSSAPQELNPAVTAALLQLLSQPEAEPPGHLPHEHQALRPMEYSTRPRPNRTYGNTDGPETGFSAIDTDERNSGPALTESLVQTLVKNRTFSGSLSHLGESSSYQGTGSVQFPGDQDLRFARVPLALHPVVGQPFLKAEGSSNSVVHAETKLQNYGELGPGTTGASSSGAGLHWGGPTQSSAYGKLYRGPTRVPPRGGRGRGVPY

inhibition [1]: 0%
fold change (FC) [2]: 0
Compound: CNC(=O)c1ccccc1Oc1nc(Nc2cc(OC)c(OC)c(OC)c2)ncc1Br

fold change (FC) [4]: 0
Compound: O=C(N[C@@H](C1CC1)C(F)(F)F)c1cc(-c2cnn3cc(-c4ccc(F)cc4)cnc23)cs1
fold change (FC) [3]: 0.11

inhibition [5]: 5%
inhibition [6]: 83%
inhibition [7]: 4%
inhibition [8]: 4%
Compound: CC(C)[C@H](NC(=O)c1cc(-c2cnn3cc(-c4ccc(OCCN5CCCCC5)cc4)cnc23)cs1)C(F)(F)F
